Assay results reported in ChEMBL document CHEMBL2176886, “Anti-AIDS agents 90. novel C-28 modified bevirimat analogues as potent HIV maturation inhibitors” (J Med Chem, 2012).
Calls of active or inactive are those of the source. No cut-off for these calls is given here.

Experiments:
[1] = tested on: Human immunodeficiency virus 1; assay: Antiviral activity against HIV1 infected in human TZM-bl cells assessed as reduction of viral entry after 48 hrs by luciferase reporter gene assay; format: functional, organism-based
Summary of the method: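 Single-round infection of TZM-bl cells (HeLa clone expressing CD4/CCR5 with HIV-1 LTR-driven firefly luciferase) with HIV-1 at 200 TCID50 mixed with test samples. After 48 h, medium was replaced with Bright-Glo reagent and luminescence read. IC50 is the concentration giving 50% RLU reduction versus virus-control wells after background subtraction.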

[2] = Therapeutic index, ratio of CC50 for human MT4 cells to IC50 for HIV-1 NL4-3; format: cell-based; settings: read-out: Ratio CC50/IC50
Summary of the method: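 TI calculated as CC50 (mock-infected MT-4 growth, 2 days) divided by IC50 (HIV-1 NL4-3 replication in MT-4 cells, p24 ELISA at day 4).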

[3] = tested on: Human immunodeficiency virus 1; assay: Antiviral activity against HIV1 NL4-3 infected in human MT4 cells assessed as p24 antigen level after 4 days by ELISA; format: functional, organism-based; settings: Human immunodeficiency virus 1, NL4-3, MT4, 96 h
Summary of the method: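 MT-4 cells infected with HIV-1 NL4-3 variants at MOI 0.01; supernatants harvested day 4 post-infection for p24 antigen capture ELISA. IC50 is the concentration inhibiting replication by 50%; values are averages of at least three separate experiments.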

MT4 = assay: Cytotoxicity against human MT4 cells after 2 days; format: cell-based; settings: mt4, 48 h
Liver microsomes = assay: Half life in human liver microsomes at 1 uM; format: ADME, Microsome
Summary of the method: (§1)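 Pooled human liver microsomes at 0.1 mg/mL in 0.1 M potassium phosphate pH 7.4 with 5 mM MgCl2. Compound at 1 μM final; reaction started with 1.0 mM NADPH (final) at 37 °C, duplicate incubations. Quenched with ice-cold acetonitrile at 0, 5, 15, 30, 60 min. Parent measured by LC-ESI-MS (SIM), remaining percentage relative to 0 min. t1/2 = 0.693/k from log-linear slope.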

[4] = Metabolic stability in human liver microsomes assessed as compound remaining at 1 uM after 60 mins by HPLC-MS analysis; format: ADME, Microsome; settings: read-out: Stability; summary of the method: as §1
[5] = tested on: Human immunodeficiency virus 1; assay: Antiviral activity against HIV1 infected in human TZM-bl cells assessed as reduction of viral […] after 48 hrs by luciferase reporter gene assay; format: functional, organism-based
Summary of the method: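 Single-round infection of TZM-bl cells (HeLa clone expressing CD4 and CCR5, HIV-1 LTR-driven firefly luciferase) with HIV-1 at 200 TCID50 mixed with samples. Luminescence read after 48 h. IC50 is the concentration giving 50% lower RLU than virus control wells, after subtracting background RLU.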

[6] = tested on: Human immunodeficiency virus 1; assay: Ratio of bevirimat IC50 to compound IC50 for HIV1 NL4-3 infected in human MT4 cells; format: functional
Summary of the method: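 MT-4 cells were infected with HIV-1 NL4-3 at MOI 0.01. Day-4 supernatant p24 was measured by ELISA. IC50 is the concentration giving 50% inhibition of replication, from averages of at least three separate experiments. The ratio divides the bevirimat IC50 by the compound IC50, both from this assay.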

[7] = tested on: Human immunodeficiency virus 1; assay: Antiviral activity against HIV1 NL4-3 infected in human MT4 cells assessed as p24 antigen level at 10 uM after 4 days by ELISA; format: functional, organism-based
Homo sapiens = species: Homo sapiens; assay: Elimination half life in human; format: ADME, organism-based; settings: in vivo

SMILES	Activity [1]	selectivity ratio [2]	IC50 [3] [nM]	CC50 (MT4) [nM]	t1/2 (Liver microsomes) [h]	remaining at 1 h, 1 µM [4] [%]	Activity [5]	Ratio IC50 [6]	Activity [7]	beta t1/2 (Homo sapiens) [h]
C=C(C)[C@@H]1CC[C@]2(C(=O)OCc3cn([C@H]4C[C@H](n5cc(C)c(=O)[nH]c5=O)O[C@@H]4CO)nn3)CC[C@]3(C)[C@H](CC[C@@H]4[C@@]5(C)CC[C@H](OC(=O)CC(C)(C)C(=O)O)C(C)(C)[C@@H]5CC[C@]43C)[C@@H]12	inactive	101	100	11000						
C=C(C)[C@@H]1CC[C@]2(C(=O)OCOC)CC[C@]3(C)[C@H](CC[C@@H]4[C@@]5(C)CC[C@H](OC(=O)CC(C)(C)C(=O)O)C(C)(C)[C@@H]5CC[C@]43C)[C@@H]12	inactive	70.9	170	12400						
C=C(C)[C@@H]1CC[C@]2(C(=O)ON3C(=O)CCC3=O)CC[C@]3(C)[C@H](CC[C@@H]4[C@@]5(C)CC[C@H](OC(=O)CC(C)(C)C(=O)O)C(C)(C)[C@@H]5CC[C@]43C)[C@@H]12	inactive	86.2	130	11000						
C=C(C)[C@@H]1CC[C@]2(C(=O)N3CCC(CCCC(=O)N4CCOCC4)CC3)CC[C@]3(C)[C@H](CC[C@@H]4[C@@]5(C)CC[C@H](OC(=O)CC(C)(C)C(=O)O)C(C)(C)[C@@H]5CC[C@]43C)[C@@H]12	inactive	156	70	10900						
C=C(C)[C@@H]1CC[C@]2(C(=O)N3CCN(CCCCC(=O)O)CC3)CC[C@]3(C)[C@H](CC[C@@H]4[C@@]5(C)CC[C@H](OC(=O)CC(C)(C)C(=O)O)C(C)(C)[C@@H]5CC[C@]43C)[C@@H]12	inactive	2240	5.9	13200	5.45	86.2	Active	15		
C=C(C)[C@@H]1CC[C@]2(C(=O)OCCOCCOCCOCCOC(=O)CC(C)(C)C(=O)O)CC[C@]3(C)[C@H](CC[C@@H]4[C@@]5(C)CC[C@H](OC(=O)CC(C)(C)C(=O)O)C(C)(C)[C@@H]5CC[C@]43C)[C@@H]12	inactive	111	79	8900						
C=C(C)[C@@H]1CC[C@]2(C(=O)OCCCCCC)CC[C@]3(C)[C@H](CC[C@@H]4[C@@]5(C)CC[C@H](OC(=O)CC(C)(C)C(=O)O)C(C)(C)[C@@H]5CC[C@]43C)[C@@H]12	inactive	8.3	1800	14800			Active			
C=C(C)[C@@H]1CC[C@]2(C(=O)N3CCC(CCCC(=O)NCCCN4CCOCC4)CC3)CC[C@]3(C)[C@H](CC[C@@H]4[C@@]5(C)CC[C@H](OC(=O)CC(C)(C)C(=O)O)C(C)(C)[C@@H]5CC[C@]43C)[C@@H]12	inactive	321	31	10000				3		
C=C(C)[C@@H]1CC[C@]2(C(=O)OCOCCOC)CC[C@]3(C)[C@H](CC[C@@H]4[C@@]5(C)CC[C@H](OC(=O)CC(C)(C)C(=O)O)C(C)(C)[C@@H]5CC[C@]43C)[C@@H]12	inactive	261	46	12100			Active	2		
C=C(C)[C@@H]1CC[C@]2(C(=O)OCCCCCC(=O)OCC)CC[C@]3(C)[C@H](CC[C@@H]4[C@@]5(C)CC[C@H](OC(=O)CC(C)(C)C(=O)O)C(C)(C)[C@@H]5CC[C@]43C)[C@@H]12	inactive	154	56	8600			Active			
C=C(C)[C@@H]1CC[C@]2(C(=O)OCCC)CC[C@]3(C)[C@H](CC[C@@H]4[C@@]5(C)CC[C@H](OC(=O)CC(C)(C)C(=O)O)C(C)(C)[C@@H]5CC[C@]43C)[C@@H]12	inactive	118	88	10400			Active			
C=C(C)[C@@H]1CC[C@]2(C(=O)OCCCCCC)CC[C@]3(C)[C@H](CC[C@@H]4[C@@]5(C)CC[C@H](O)C(C)(C)[C@@H]5CC[C@]43C)[C@@H]12	inactive						Active		inactive	
C=C(C)[C@@H]1CC[C@]2(C(=O)O)CC[C@]3(C)[C@H](CC[C@@H]4[C@@]5(C)CC[C@H](OC(=O)CC(C)(C)C(=O)O)C(C)(C)[C@@H]5CC[C@]43C)[C@@H]12 [BEVIRIMAT]	inactive	171	87	14200						56.3
C=C(C)[C@@H]1CC[C@]2(C(=O)OCCC)CC[C@]3(C)[C@H](CC[C@@H]4[C@@]5(C)CC[C@H](O)C(C)(C)[C@@H]5CC[C@]43C)[C@@H]12	inactive						Active		inactive	
C=C(C)[C@@H]1CC[C@]2(C(=O)OCCCCCCCC)CC[C@]3(C)[C@H](CC[C@@H]4[C@@]5(C)CC[C@H](OC(=O)CC(C)(C)C(=O)O)C(C)(C)[C@@H]5CC[C@]43C)[C@@H]12	inactive								inactive	
C=C(C)[C@@H]1CC[C@]2(C(=O)N3CCC(CCCC(=O)NCCN4CCOCC4)CC3)CC[C@]3(C)[C@H](CC[C@@H]4[C@@]5(C)CC[C@H](OC(=O)CC(C)(C)C(=O)O)C(C)(C)[C@@H]5CC[C@]43C)[C@@H]12	inactive	286	35	10000				3		
C=C(C)[C@@H]1CC[C@]2(C(=O)OCOC)CC[C@]3(C)[C@H](CC[C@@H]4[C@@]5(C)CC[C@H](O)C(C)(C)[C@@H]5CC[C@]43C)[C@@H]12	inactive								inactive	
C=C(C)[C@@H]1CC[C@]2(C(=O)N3CCN(CCCC(=O)O)CC3)CC[C@]3(C)[C@H](CC[C@@H]4[C@@]5(C)CC[C@H](OC(=O)CC(C)(C)C(=O)O)C(C)(C)[C@@H]5CC[C@]43C)[C@@H]12	inactive	1180	11	13000				7.9		
C=C(C)[C@@H]1CC[C@]2(C(=O)N3CCC(CCCC(=O)NC)CC3)CC[C@]3(C)[C@H](CC[C@@H]4[C@@]5(C)CC[C@H](OC(=O)CC(C)(C)C(=O)O)C(C)(C)[C@@H]5CC[C@]43C)[C@@H]12	inactive	> 55.5	240	> 13300						
C=C(C)[C@@H]1CC[C@]2(C(=O)O)CC[C@]3(C)[C@H](CC[C@@H]4[C@@]5(C)CC[C@H](OCOCCOC)C(C)(C)[C@@H]5CC[C@]43C)[C@@H]12	inactive								inactive	
C#CCOC(=O)[C@]12CC[C@@H](C(=C)C)[C@@H]1[C@H]1CC[C@@H]3[C@@]4(C)CC[C@H](OC(=O)CC(C)(C)C(=O)O)C(C)(C)[C@@H]4CC[C@@]3(C)[C@]1(C)CC2	inactive	226	67	15300						
